ChEMBL document CHEMBL1123396, “Glycine antagonists. Synthesis, structure, and biological effects of some bicyclic 5-isoxazolol zwitterions” (J Med Chem, 1986)

Assays:
[1] = target: GABA-A receptor; anion channel; assay: In vitro inhibition of [3H]GABA binding to Gamma-aminobutyric acid receptor from rat brain synaptic membranes.; type: cell membranes, Membrane
In short: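 Rat brain synaptic membranes (0.8–1.2 mg protein) incubated in triplicate in 50 mM Tris-citrate pH 7.1 with 5 nM [3H]GABA and various test concentrations, 15 min at 2 °C. Centrifugation at 48000g for 10 min, pellets rinsed twice with cold water, scintillation counting. Nonspecific binding (1 mM GABA) subtracted. IC50 by log-probit analysis of inhibition at at least four concentrations.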

GABA transporter = GABA transporter (Rattus norvegicus, UniProt P31647+P23978+P31646+P48056); assay: In vitro inhibition of rat neuronal (synaptosomal) GABA uptake.; type: protein assay
In short: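 Crude rat whole-brain synaptosomes (homogenized in 0.32 M sucrose, 600g and 25000g spins at 4 °C) suspended in oxygenated phosphate medium. Preincubated 10 min at 25 °C with inhibitor, then [3H]GABA added to 50 nM final and incubated 10 min more. Rapid glass-fiber filtration, ice-cold buffer wash, scintillation counting.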

[2] = pKa value of the compound; type: physicochemical
In short: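 Potentiometric titration with 0.1 N NaOH to pH ca. 10, ionic strength held constant with 0.15 M KCl.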

| IC50 [1] [µM] | IC50 (GABA transporter) [µM] | pKa [2] | Structure (SMILES) |
| --- | --- | --- | --- |
| 15 | > 300 | 3.3 | Oc1onc2c1CCNCC2 |
| > 100 | > 300 | 2.6 | Oc1onc2c1CNCCC2 |
| 0.033 |  | 4 | NCCC(N)C(=O)O (stereo unspecified) |
| 100 | 130 | 3 | Oc1onc2c1CNCC2 |
|  | > 300 |  | Oc1noc2c1CCNCC2 |
| > 100 | > 300 | 2.5 | Oc1onc2c1CCCNC2 |

| Structure (SMILES) | IC50 [1] [µM] | IC50 (GABA transporter) [µM] | pKa [2] |
| --- | --- | --- | --- |
| Oc1noc2c1CNCC2 | 72 |  |  |
